Experimental data from ChEMBL document CHEMBL4304834, “3-Amino-chromanes and Tetrahydroquinolines as Selective 5-HT2B, 5-HT7, or σ1 Receptor Ligands” (ACS Med Chem Lett, 2019).

Columns and labels:
Assay type in all cases: cell-based
[1] = target: T1, Muscarinic acetylcholine receptor M4 (Homo sapiens) (UniProt P08173); experiment: Displacement of [3H]-QNB/[3H]-NMS from human recombinant Muscarinic acetylcholine M4 receptor expressed in stable CHO cells at 10 uM after 90 mins by microbeta scintillation counting method relative to control
T1 sequence (whole entry): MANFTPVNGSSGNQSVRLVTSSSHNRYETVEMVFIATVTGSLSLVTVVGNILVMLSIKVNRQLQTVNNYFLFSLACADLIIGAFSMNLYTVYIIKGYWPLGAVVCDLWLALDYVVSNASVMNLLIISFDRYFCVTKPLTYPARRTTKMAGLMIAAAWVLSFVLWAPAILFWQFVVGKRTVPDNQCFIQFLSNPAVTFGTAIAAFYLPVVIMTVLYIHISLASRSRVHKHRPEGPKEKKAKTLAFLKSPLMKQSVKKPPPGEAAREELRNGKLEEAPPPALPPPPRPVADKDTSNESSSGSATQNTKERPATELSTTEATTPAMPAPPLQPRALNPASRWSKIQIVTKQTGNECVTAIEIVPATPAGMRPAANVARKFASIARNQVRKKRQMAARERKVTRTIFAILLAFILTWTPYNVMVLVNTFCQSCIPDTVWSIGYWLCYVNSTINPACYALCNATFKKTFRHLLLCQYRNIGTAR

[2] = target: Beta-1 adrenergic receptor (Homo sapiens, UniProt P08588); experiment: Displacement of [125I]-pindolol from human recombinant adrenergic Beta1 receptor expressed in Flp-In CHO cells after 90 mins by microbeta scintillation counting method
Beta-1 adrenergic receptor, sequence (P08588 whole entry): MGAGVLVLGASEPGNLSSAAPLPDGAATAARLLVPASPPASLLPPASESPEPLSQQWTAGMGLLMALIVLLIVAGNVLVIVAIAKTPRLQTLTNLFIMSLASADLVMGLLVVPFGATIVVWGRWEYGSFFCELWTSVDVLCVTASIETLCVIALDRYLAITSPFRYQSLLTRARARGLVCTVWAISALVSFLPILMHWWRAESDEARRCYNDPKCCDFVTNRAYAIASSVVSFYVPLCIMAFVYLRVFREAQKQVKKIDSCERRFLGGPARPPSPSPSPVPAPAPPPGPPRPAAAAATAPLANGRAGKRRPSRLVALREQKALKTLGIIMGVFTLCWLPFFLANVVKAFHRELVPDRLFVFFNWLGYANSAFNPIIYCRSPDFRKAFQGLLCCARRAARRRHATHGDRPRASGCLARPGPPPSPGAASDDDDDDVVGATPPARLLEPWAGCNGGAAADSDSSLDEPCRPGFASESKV
In short: (§1)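 Radioligand binding run by the NIMH Psychoactive Drug Screening Program. […] Otherwise Ki comes from sigmoidal curve fits of triplicate measurements in a single experiment, or is averaged over repeated experiments each run in triplicate.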

[3] = target: T2, Alpha-1A adrenergic receptor (Homo sapiens) (UniProt P35348); experiment: Displacement of [3H]-Prazosin from human recombinant adrenergic alpha1A receptor expressed in cells at 10 uM after 90 mins by microbeta scintillation counting method relative to control
T2 sequence (whole entry): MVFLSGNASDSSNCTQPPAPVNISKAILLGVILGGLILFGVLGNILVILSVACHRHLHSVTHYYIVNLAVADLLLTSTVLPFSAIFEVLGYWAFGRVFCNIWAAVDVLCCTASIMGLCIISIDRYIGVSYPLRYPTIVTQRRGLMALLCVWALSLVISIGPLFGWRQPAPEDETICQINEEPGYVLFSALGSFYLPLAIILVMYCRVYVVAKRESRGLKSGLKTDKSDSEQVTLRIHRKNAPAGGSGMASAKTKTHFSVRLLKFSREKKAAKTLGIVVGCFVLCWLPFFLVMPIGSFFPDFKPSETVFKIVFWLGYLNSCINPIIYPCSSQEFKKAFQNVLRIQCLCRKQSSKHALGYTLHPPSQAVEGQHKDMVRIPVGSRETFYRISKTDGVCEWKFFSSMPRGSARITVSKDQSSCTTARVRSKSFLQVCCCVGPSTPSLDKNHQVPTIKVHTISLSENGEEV

[4] = target: Delta-type opioid receptor (Homo sapiens, UniProt P41143); experiment: Displacement of [3H]-DADLE from human recombinant DOR receptor expressed in stable HEK cells at 10 uM after 90 mins by microbeta scintillation counting method relative to control; in short: as §1
Delta-type opioid receptor, sequence (P41143 whole entry): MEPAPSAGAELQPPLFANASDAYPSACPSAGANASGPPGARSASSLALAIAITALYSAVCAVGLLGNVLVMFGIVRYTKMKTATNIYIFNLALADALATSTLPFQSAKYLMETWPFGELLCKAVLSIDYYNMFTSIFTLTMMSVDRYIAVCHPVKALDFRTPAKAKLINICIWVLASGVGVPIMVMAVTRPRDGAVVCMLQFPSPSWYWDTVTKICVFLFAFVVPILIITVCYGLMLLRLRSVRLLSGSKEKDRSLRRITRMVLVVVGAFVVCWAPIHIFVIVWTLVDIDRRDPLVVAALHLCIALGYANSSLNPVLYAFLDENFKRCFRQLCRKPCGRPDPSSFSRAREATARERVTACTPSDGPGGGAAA

D(1B) dopamine receptor = D(1B) dopamine receptor (Homo sapiens, UniProt P21918); experiment: Displacement of [3H]-SCH23390 from human recombinant dopamine D5 receptor expressed in HEKT cells after 90 mins by microbeta scintillation counting method
D(1B) dopamine receptor, sequence (P21918 whole entry): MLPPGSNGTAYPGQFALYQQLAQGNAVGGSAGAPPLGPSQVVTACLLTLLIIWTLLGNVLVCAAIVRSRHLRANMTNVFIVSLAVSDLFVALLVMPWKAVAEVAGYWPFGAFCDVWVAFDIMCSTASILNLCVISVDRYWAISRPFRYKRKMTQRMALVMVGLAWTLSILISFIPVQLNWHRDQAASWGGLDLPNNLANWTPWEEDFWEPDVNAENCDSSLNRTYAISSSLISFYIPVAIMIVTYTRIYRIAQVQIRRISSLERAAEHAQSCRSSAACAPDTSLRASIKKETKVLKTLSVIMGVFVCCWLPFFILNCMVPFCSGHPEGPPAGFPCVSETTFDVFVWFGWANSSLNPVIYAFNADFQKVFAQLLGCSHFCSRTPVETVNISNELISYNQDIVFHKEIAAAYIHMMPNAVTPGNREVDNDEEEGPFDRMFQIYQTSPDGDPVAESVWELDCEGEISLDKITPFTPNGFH
In short: (§2)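 Radioligand binding was run by the NIMH Psychoactive Drug Screening Program. Compounds were first screened at 10 μM. Those giving ≥50% binding were taken to full competition curves. Ki is reported as pKi from a sigmoidal curve fit of triplicate measurements in a single experiment; the error is the curve-fit error.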

D(4) dopamine receptor = target: T3, D(4) dopamine receptor (Homo sapiens, UniProt P21917); experiment: Displacement of [3H]-methylspiperone from human recombinant dopamine D4 receptor expressed in Stable HEK cells after 90 mins by microbeta scintillation counting method; in short: as §2
T3 sequence (P21917 whole entry): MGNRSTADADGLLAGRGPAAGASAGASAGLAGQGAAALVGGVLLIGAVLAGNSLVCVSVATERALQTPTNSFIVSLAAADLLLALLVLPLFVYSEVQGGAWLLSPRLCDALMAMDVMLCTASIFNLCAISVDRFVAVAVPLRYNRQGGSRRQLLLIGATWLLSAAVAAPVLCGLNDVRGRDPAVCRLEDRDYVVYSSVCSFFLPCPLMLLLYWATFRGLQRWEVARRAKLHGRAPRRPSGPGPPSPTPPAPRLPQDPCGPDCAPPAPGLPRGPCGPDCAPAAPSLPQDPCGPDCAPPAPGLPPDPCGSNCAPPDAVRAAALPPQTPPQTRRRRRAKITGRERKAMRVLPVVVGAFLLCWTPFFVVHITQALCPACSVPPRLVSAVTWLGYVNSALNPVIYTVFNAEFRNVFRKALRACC

D(2) dopamine receptor = D(2) dopamine receptor (Homo sapiens, UniProt P14416); experiment: Displacement of [3H]-N-methylspiperone from human recombinant dopamine D2 receptor expressed in stable fibroblast cells after 90 mins by microbeta scintillation counting method; in short: as §1
D(2) dopamine receptor, sequence (P14416 whole entry): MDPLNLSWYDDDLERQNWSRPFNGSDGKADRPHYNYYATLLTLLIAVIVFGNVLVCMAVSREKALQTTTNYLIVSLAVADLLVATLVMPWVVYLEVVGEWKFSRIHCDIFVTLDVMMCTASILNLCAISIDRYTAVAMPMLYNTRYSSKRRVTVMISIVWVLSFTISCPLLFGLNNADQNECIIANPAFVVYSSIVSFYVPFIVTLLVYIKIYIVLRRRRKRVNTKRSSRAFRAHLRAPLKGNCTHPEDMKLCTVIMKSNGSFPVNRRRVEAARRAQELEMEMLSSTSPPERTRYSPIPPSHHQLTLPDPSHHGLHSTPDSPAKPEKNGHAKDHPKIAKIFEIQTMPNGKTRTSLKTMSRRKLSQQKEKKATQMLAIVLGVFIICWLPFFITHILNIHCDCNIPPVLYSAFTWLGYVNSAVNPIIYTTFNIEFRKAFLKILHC

D(1A) dopamine receptor = D(1A) dopamine receptor (Homo sapiens, UniProt P21728); experiment: Displacement of [3H]-SCH23390 from human recombinant dopamine D1 receptor expressed in HEKT cells at 10 uM after 90 mins by microbeta scintillation counting method relative to control
D(1A) dopamine receptor, sequence (P21728 whole entry): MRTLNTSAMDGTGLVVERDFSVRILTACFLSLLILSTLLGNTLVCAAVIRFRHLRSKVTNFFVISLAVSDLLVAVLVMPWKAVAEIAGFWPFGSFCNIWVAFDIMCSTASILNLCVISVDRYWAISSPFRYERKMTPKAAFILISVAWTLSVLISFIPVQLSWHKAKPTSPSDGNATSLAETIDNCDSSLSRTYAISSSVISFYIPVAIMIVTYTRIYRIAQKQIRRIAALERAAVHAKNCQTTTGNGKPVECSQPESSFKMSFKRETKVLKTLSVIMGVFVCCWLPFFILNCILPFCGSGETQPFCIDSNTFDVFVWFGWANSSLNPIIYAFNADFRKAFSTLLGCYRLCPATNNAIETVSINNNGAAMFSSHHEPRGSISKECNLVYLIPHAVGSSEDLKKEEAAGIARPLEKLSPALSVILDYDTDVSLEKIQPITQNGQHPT

[5] = target: Sodium-dependent noradrenaline transporter (Homo sapiens, UniProt P23975); experiment: Displacement of [3H]-Nisoxetine from human recombinant NET receptor expressed in stable HEK cells after 90 mins by microbeta scintillation counting method; in short: as §1
Sodium-dependent noradrenaline transporter, sequence (P23975 whole entry): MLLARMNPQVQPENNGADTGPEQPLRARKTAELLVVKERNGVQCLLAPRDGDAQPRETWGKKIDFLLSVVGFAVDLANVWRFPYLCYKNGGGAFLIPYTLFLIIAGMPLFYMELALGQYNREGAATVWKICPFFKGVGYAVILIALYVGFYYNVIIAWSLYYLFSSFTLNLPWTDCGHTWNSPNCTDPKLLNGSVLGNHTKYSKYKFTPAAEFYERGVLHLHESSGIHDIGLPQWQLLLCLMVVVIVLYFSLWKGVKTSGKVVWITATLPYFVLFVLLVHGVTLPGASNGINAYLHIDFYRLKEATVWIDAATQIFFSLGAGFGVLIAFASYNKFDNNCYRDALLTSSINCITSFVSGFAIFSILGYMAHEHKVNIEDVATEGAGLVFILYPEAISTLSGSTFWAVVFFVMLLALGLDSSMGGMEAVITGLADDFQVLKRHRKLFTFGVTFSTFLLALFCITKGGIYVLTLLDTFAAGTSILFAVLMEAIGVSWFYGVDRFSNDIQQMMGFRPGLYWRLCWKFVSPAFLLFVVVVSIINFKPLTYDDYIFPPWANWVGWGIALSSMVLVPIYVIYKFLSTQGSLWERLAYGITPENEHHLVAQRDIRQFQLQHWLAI

[6] = target: T4, Alpha-2B adrenergic receptor (Homo sapiens, UniProt P18089); experiment: Displacement of [3H]-Rauwolscine from human recombinant adrenergic Alpha2B receptor expressed in HEKT cells after 90 mins by microbeta scintillation counting method; in short: as §2
T4 sequence (P18089 whole entry): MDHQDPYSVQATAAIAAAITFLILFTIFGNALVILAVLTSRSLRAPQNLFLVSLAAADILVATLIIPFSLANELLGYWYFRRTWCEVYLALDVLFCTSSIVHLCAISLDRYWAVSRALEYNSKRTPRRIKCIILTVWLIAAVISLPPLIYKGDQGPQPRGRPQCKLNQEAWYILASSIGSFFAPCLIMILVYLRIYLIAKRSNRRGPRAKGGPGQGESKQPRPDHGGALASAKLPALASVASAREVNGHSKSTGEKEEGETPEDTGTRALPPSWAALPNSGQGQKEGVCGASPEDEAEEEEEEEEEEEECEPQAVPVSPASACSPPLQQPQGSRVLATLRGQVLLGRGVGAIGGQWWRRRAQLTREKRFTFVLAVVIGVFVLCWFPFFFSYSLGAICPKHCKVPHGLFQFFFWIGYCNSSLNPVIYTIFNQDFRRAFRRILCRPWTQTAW

[7] = target: 5-hydroxytryptamine receptor 1B (Homo sapiens, UniProt P28222); experiment: Displacement of [3H]5-CT from human recombinant 5-HT1B receptor expressed in stable HEK cells at 10 uM after 90 mins by microbeta scintillation counting method relative to control
5-hydroxytryptamine receptor 1B, sequence (P28222 whole entry): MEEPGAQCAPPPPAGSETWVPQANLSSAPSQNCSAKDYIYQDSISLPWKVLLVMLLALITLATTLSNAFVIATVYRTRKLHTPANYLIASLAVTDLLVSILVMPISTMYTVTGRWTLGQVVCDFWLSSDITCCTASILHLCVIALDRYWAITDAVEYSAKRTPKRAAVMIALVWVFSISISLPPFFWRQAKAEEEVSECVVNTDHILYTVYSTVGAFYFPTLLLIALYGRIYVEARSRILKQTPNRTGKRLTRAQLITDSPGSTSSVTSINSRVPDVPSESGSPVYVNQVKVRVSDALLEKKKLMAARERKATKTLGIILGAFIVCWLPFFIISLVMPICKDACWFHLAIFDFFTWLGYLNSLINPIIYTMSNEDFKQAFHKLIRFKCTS

SMILES	inhibition [1]	Ki [2]	inhibition [3]	inhibition [4]	Ki (D(1B) dopamine receptor)	Ki (D(4) dopamine receptor)	Ki (D(2) dopamine receptor)	inhibition (D(1A) dopamine receptor)	Ki [5]	Ki [6]	inhibition [7]
CC[C@H]1c2cc(OC)ccc2CC[C@@]1(C)N (racemic)	< 50%	> 10 µM	< 50%	< 50%	> 10 µM	> 10 µM	> 10 µM	< 50%	2.51 µM	5.01 µM	< 50%
CC[C@H]1c2cc(C)ccc2OC[C@@]1(C)N (racemic)	< 50%	> 10 µM	< 50%	< 50%	> 10 µM	> 10 µM	> 10 µM	< 50%	0.316 µM	> 10 µM	< 50%
CC[C@H]1c2ccccc2N(c2ccccc2)C[C@@]1(C)N (racemic)		> 10 µM			> 10 µM	2 µM	> 10 µM		0.398 µM	0.398 µM	
C[C@@]12CN(c3ccccc3)c3ccccc3[C@@H]1CCN2 (racemic)		3.16 µM			> 10 µM	> 10 µM	> 10 µM		1.58 µM	> 10 µM	
COc1cc(OC)c2c(c1)OC[C@@]1(C)NCC[C@@H]21 (racemic)	< 50%	1 µM	< 50%	< 50%	> 10 µM	> 10 µM	> 10 µM	< 50%	> 10 µM	> 10 µM	< 50%
